Laboratory results published in ChEMBL document CHEMBL5620393, “New aryl and acylsulfonamides as state-dependent inhibitors of Nav1.3 voltage-gated sodium channel” (Eur J Med Chem, 2023).
pIC50: −log10 of the molar value. Calls of active or inactive are those of the source. The calls are words filed in the database; no cut-off is given here.

How the values were obtained:
[1] = tested on: HepG2; test: Cytotoxicity against human HepG2 cells
[2] = target: T1, Sodium channel protein type 3 subunit alpha (Homo sapiens, UniProt Q9NY46); test: Inhibition of human Nav1.3 expressed in CHO cells under resting state by automated patch clamp electrophysiology analysis; format: cell-based
[3] = target: T1, Sodium channel protein type 3 subunit alpha; test: Inhibition of human Nav1.3 expressed in CHO cells under inactivated state by automated patch clamp electrophysiology analysis; format: cell-based
[4] = target: T2, Sodium channel protein type 5 subunit alpha (Homo sapiens, UniProt Q14524); test: Inhibition of human Nav1.5 expressed in CHO cells under tonic pulse 1 by automated patch clamp electrophysiology analysis; format: cell-based
[5] = target: T3, Sodium channel protein type 9 subunit alpha (Homo sapiens, UniProt Q15858); test: Inhibition of human Nav1.7 expressed in CHO cells under resting state by automated patch clamp electrophysiology analysis; format: cell-based
[6] = target: T3, Sodium channel protein type 9 subunit alpha; test: Inhibition of human Nav1.7 expressed in CHO cells under inactivated state by automated patch clamp electrophysiology analysis; format: cell-based
[7] = target: T2, Sodium channel protein type 5 subunit alpha; test: Inhibition of human Nav1.5 expressed in CHO cells under resting state by automated patch clamp electrophysiology analysis; format: cell-based
[8] = target: T2, Sodium channel protein type 5 subunit alpha; test: Inhibition of human Nav1.5 expressed in CHO cells under inactivated state by automated patch clamp electrophysiology analysis; format: cell-based
[9] = target: Sodium channel protein type 1 subunit alpha (Homo sapiens) (UniProt P35498); test: Inhibition of human Nav1.1 expressed in Xenopus laevis oocytes at closed state at 1 uM by two electrode voltage-clamp assay; format: cell-based; conditions: Oocyte
In short: (§1)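 TEVC on Nav channels expressed in Xenopus laevis oocytes. Each oocyte was injected with 50 nL cRNA at 1 ng/nL and recorded 1–4 days later at 18–22 °C. Bath (mM): NaCl 96, KCl 2, CaCl2 1.8, MgCl2 2, HEPES 5, pH 7.4. Electrodes held 3 M KCl at 0.8–1.5 MΩ. Compound tested at 1 μM. Mean ± SD, n ≥ 5.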

[10] = target: Sodium channel protein type 2 subunit alpha (Rattus norvegicus) (UniProt P04775); test: Inhibition of rat Nav1.2 expressed in Xenopus laevis oocytes at closed state at 1 uM by two electrode voltage-clamp assay; format: cell-based; conditions: Oocyte; in short: as §1
[11] = target: Sodium channel protein type 3 subunit alpha (Rattus norvegicus) (UniProt P08104); test: Inhibition of rat Nav1.3 expressed in Xenopus laevis oocytes at 1 uM under inactivated state by two electrode voltage-clamp assay relative to control; format: cell-based; conditions: Oocyte; in short: as §1
[12] = target: Sodium channel protein type 4 subunit alpha (Rattus norvegicus) (UniProt P15390); test: Inhibition of rat Nav1.4 expressed in Xenopus laevis oocytes at closed state at 1 uM by two electrode voltage-clamp assay; format: cell-based; conditions: Oocyte; in short: as §1
[13] = target: T2, Sodium channel protein type 5 subunit alpha; test: Inhibition of human Nav1.5 expressed in Xenopus laevis oocytes at closed state at 1 uM by two electrode voltage-clamp assay; format: cell-based; conditions: oocyte; in short: as §1
[14] = target: Sodium channel protein type 8 subunit alpha (Mus musculus) (UniProt Q9WTU3); test: Inhibition of mouse Nav1.6 expressed in Xenopus laevis oocytes at closed state at 1 uM by two electrode voltage-clamp assay; format: cell-based; conditions: Oocyte; in short: as §1
[15] = target: T3, Sodium channel protein type 9 subunit alpha; test: Inhibition of human Nav1.7 expressed in Xenopus laevis oocytes at closed state at 1 uM by two electrode voltage-clamp assay; format: cell-based; conditions: Oocyte; in short: as §1
[16] = target: Sodium channel protein type 10 subunit alpha (Homo sapiens) (UniProt Q9Y5Y9); test: Inhibition of human Nav1.8 expressed in Xenopus laevis oocytes at closed state at 1 uM by two electrode voltage-clamp assay; format: cell-based; conditions: Oocyte; in short: as §1
[17] = target: Sodium channel protein type 3 subunit alpha (Rattus norvegicus) (UniProt P08104); test: Inhibition of rat Nav1.3 expressed in Xenopus laevis oocytes at 1 uM under resting state by two electrode voltage-clamp assay relative to control; format: cell-based; conditions: Oocyte; in short: as §1
[18] = target: T2, Sodium channel protein type 5 subunit alpha; test: Inhibition of human Nav1.5 expressed in CHO cells by automated patch clamp electrophysiology analysis

T2 sequence (Q14524 whole entry): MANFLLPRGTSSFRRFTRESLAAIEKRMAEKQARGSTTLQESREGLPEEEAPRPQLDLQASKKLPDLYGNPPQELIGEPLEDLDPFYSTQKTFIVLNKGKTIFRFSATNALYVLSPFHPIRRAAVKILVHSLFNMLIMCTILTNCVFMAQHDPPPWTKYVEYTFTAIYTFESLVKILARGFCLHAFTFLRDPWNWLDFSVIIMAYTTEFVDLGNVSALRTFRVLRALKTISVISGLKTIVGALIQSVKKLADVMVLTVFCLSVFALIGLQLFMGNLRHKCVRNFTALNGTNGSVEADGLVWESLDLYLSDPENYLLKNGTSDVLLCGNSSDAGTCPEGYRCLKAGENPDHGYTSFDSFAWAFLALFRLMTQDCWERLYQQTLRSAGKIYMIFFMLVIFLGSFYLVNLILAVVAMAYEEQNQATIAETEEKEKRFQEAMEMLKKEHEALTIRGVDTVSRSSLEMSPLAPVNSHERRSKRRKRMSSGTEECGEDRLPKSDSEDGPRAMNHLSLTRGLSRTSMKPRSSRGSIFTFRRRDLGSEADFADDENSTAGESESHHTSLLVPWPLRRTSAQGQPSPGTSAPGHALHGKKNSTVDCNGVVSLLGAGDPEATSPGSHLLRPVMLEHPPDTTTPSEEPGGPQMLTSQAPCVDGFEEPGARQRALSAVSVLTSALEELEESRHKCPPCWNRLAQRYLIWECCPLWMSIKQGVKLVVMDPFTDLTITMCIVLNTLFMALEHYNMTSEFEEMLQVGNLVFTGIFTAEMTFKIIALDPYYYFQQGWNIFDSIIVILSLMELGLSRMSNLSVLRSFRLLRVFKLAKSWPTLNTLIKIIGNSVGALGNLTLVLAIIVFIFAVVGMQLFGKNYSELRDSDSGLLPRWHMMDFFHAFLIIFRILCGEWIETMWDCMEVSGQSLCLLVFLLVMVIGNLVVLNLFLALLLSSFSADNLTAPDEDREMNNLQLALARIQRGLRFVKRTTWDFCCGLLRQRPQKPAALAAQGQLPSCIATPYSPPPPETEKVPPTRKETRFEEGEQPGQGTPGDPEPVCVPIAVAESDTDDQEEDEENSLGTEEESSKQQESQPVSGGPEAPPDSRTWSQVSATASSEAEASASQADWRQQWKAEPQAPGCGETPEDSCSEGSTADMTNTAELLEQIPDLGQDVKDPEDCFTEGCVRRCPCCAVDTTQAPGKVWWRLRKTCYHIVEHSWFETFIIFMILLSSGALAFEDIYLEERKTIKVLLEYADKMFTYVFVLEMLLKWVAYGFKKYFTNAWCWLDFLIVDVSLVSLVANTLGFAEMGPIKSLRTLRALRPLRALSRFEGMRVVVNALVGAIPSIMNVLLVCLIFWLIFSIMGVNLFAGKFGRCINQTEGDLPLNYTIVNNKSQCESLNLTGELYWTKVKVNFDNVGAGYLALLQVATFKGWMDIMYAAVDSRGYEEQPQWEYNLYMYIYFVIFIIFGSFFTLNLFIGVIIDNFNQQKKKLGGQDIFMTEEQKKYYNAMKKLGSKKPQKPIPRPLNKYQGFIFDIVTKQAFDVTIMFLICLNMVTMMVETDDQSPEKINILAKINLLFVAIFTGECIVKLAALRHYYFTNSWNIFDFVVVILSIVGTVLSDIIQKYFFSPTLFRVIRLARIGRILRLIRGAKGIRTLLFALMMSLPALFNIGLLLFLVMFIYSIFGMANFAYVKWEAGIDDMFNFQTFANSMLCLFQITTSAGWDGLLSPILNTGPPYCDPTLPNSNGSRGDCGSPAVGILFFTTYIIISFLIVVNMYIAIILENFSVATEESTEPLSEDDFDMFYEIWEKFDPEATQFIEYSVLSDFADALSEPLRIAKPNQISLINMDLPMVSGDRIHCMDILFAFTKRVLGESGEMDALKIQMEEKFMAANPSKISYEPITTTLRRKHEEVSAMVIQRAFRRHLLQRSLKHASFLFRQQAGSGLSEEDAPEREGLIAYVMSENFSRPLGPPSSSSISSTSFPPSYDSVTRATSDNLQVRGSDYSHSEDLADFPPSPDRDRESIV
Sodium channel protein type 3 subunit alpha (Rattus norvegicus), sequence (P08104 whole entry): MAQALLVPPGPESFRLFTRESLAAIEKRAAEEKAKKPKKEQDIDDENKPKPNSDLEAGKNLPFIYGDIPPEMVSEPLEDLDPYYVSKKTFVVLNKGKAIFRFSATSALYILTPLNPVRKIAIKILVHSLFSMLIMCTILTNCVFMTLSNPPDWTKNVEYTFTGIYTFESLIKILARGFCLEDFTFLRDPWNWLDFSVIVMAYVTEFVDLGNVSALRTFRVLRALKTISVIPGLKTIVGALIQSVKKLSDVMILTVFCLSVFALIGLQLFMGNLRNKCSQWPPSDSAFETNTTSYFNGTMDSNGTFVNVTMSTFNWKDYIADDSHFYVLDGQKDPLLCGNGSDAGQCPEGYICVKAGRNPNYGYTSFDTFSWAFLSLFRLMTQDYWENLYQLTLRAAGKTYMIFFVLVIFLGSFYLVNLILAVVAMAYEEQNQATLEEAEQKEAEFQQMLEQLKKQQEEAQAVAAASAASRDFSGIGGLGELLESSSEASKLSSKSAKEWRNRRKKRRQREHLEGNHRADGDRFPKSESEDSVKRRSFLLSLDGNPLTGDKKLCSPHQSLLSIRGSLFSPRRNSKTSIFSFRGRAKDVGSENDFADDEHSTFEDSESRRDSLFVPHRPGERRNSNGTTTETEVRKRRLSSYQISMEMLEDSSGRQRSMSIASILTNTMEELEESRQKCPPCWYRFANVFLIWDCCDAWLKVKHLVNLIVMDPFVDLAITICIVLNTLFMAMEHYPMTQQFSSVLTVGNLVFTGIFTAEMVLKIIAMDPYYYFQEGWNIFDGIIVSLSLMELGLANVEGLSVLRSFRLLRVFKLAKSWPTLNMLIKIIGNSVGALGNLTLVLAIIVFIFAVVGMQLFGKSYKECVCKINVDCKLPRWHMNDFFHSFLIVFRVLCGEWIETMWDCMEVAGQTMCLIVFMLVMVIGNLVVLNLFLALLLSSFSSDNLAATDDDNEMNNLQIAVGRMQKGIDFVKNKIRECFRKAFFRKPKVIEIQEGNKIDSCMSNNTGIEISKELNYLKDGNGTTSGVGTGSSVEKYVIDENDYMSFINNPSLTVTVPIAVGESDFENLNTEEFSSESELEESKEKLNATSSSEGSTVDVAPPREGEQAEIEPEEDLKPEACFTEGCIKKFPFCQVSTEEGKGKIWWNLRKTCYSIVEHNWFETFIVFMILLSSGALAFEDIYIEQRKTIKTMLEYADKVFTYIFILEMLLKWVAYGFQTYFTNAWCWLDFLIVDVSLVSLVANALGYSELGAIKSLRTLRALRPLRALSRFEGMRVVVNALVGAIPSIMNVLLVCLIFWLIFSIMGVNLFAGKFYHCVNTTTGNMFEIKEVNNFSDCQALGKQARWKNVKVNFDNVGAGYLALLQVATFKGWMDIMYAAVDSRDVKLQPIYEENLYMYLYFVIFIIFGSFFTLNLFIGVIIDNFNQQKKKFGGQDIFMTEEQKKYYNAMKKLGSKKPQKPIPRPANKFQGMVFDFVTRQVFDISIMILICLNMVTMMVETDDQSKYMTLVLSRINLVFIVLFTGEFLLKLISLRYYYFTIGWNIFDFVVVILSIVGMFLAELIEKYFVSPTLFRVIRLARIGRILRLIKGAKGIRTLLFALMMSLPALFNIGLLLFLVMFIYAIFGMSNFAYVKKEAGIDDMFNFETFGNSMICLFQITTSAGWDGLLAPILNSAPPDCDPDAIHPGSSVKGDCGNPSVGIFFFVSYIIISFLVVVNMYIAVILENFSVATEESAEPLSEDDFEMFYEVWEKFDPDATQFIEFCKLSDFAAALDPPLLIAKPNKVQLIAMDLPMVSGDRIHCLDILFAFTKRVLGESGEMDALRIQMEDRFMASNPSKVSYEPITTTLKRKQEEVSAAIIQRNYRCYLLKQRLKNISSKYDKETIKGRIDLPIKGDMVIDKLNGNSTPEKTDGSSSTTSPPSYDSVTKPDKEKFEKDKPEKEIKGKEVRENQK

pIC50 [2]	pIC50 [3]	pIC50 [5]	pIC50 [6]	inhibition [9]	inhibition [10]	inhibition [11] [%]	inhibition [12]	inhibition [14]	inhibition [15]	inhibition [16]	inhibition [17] [%]	Compound	pIC50 [1]	pIC50 [4]	pIC50 [7]	pIC50 [8]	inhibition (INH) [13]	pIC50 [18]
–	–	–	–	–	–	–	–	–	–	–	–	COc1cc([C@@H]2c3cc4c(cc3[C@@H](O[C@@H]3O[C@@H]5CO[C@@H](C)O[C@H]5[C@H](O)[C@H]3O)[C@H]3COC(=O)[C@H]23)OCO4)cc(OC)c1O [ETOPOSIDE]	4.52	–	–	–	–	–
5.16	7.70	< 4.52	5.15	inactive	inactive	63	inactive	inactive	inactive	inactive	< 9	O=C(Nc1ccc(S(=O)(=O)Nc2nccs2)cc1)C1CC1c1ccc(F)c(F)c1 (racemic)	–	< 4.52	< 4.52	5.52	Not Active	< 4.52
